First the molecules themselves.
B1: tRNA (parent)
chain: GUUCCGUUGGCGUAAUGGUAACGCGUCUCCCUCCUAAGGAGAAGACUGCGGGUUCGAGUCCCGUACGGAACG

Results on 37 variants are retold here after the RNAGym collection of RNA variant scans (doi:10.1126/science.aae0568).

Variants at the floor of the assay were thinned out. Bounds are passed on as bounds.

The variants in this data set derive from B1. The data set can be described thus: yeast fitness relative to wild type (ratio to wild type); higher = fitter; tRNA-Arg(CCU), competitive growth, 37 C, YPD. Put shortly:
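The tRNA-Arg(CCU) gene variants were made by chemical synthesis with a 3% per-site mutation rate at 69 sites and inserted at the native genomic locus of Saccharomyces cerevisiae. After pooling, the strains were competed in YPD at 37°C for 24 hours in six parallel replicates. Gene amplicons from the start population and each end population were read by 100-nucleotide paired-end sequencing, and Darwinian fitness relative to wild type was taken from genotype frequency changes. Genotypes needed ≥ 100 starting reads, and estimates < 0.5 were set to 0.5.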
Take GUUCCGUUGGCGUAAUGGUAACGCGUUUCCCUCCUAAGGAGAAGAGUGCGGGUUCGAGUCCCGUACGGCACG [C27U C46G A69C]: the yeast fitness was 0.757.
Turning to GUUCCGUUGGCGUAAUGGUAACGCGUUUCCCUCCUAAGGAGAAGACUGCGGGUUAGAAUCCCGUACGGAACG [C27U C55A G58A], the yeast fitness is at most 0.5.
For GUUCCGUUGGCGUAAUGGUAACGCGUUUCCCUCGUAAGGAGAAGACUGCAGGUUCGAGUCCCGUACGCAACG [C27U C34G G50A G68C], the yeast fitness is at most 0.5.
With GUUCCGUUGGCGUAAUGGUAACGCGUUUCCCUCCUAAGGAGAAGCCUGCGGGUUCGAGUCCCGUACAGAACG [C27U A45C G67A] the figure was 0.666.
The result for GUUCCGUUGGCGUAAUGGUAACGCGUUUCCCUCCUAAGGAGAAGCCUGUGGGUUCAAGUCCCGUACGGAACG [C27U A45C C49U G56A] reads at most 0.5.
With GUUCCGUUGGCGUAAUGGUAACGCGUUUCCCUGCUAAGGAGAAGACUGCGGGUUCGGGUCCCGUACGGAACG [C27U C33G A57G] the figure was at most 0.5; with GUUCCGUUGGCGUAAUGGUAACGCGUUUCCCUCCUAAGGAGAAGAUUGCGGGUUCGAGUCCCGUACGGCACG [C27U C46U A69C], 0.776.
On to GUUCCGUUGGCGUAAUGGUAACGCGUUUACCUCCUAACGAGAAGACUGCGGGUUCGGGUCUCGUACGGAACG [C27U C29A G38C A57G C61U], for which the yeast fitness is at most 0.5.
The result for GUUCCGUUGGCGUAAUGGUAACGCGUUUCUCUCCUAAGGAGCAGACUGCGGGUUCGACUCCCGUACGGAACG [C27U C30U A42C G58C] reads at most 0.5; that for GUUCCGUUGGCGUAAUGGUAACGCGUUUCCCUUCCAAGGAGAAGACUGCGGGUUCGAGUCCCGUACGGAACG [C27U C33U U35C], at most 0.5; that for GUUCCGUUGGCGUAAUGGUAACGCGUUUCCCUCCUAAGGAGAAGACUGCGGGUUCGAGUCCCGUAAGCAACG [C27U C66A G68C], 0.543.
The result for GUUCCGUUGGCGUAAUGGUAACGCGUUUCCCUCAUAAGGAGAAGACUGCGGGUCCGAGUCCCGUACGGAACG [C27U C34A U54C] reads at most 0.5; that for GUUCCGUUGGCGUAAUGGUAACGCGUUUCCCUUCUUAGGAGAGGACUGCGGGUUCGAGUCCCGUACGGAACG [C27U C33U A36U A43G], at most 0.5; that for GUUCCGUUGGCGUAAUGGUAACGCGUUUCCCUCCUAAGGAGAAGACUGCGGGUUUGAGUCCCGUACGGAACG [C27U C55U], 0.773.
The result for GUUCCGUUGGCGUAAUGGUAACGCGUUUCCUUCCUAAGGAGAAGACUGCGGGUUCGAGUGCCGUACGGAACG [C27U C31U C60G] reads 0.581; that for GUUCCGUUGGCGUAAUGGUAACGCGUUUCUCUCAUAAGGAGAAGACUGCGGGUUCGAGUCCAGUACGGAACG [C27U C30U C34A C62A], at most 0.5.
Regarding GUUCCGUUGGCGUAAUGGUAACGCGUUUCCUUCCCUAGGAGAAGACUGCGGGUUAGAGUCCCGUAGGGAACG [C27U C31U U35C A36U C55A C66G], the yeast fitness was determined as 0.777.
The result for GUUCCGUUGGCGUAAUGGUAACGCGUUUUCCUCCUAAGGAGAAGACUGCGGGUUCGCGUCCCGUACGGAACG [C27U C29U A57C] reads at most 0.5; that for GUUCCGUUGGCGUAAUGGUAACGCGUUUCUCUCCUAAGGAGAAGACUGCGGGUUCGAGUCCCGUACGGAGCG [C27U C30U A70G], 0.624; that for GUUCCGUUGGCGUAAUGGUAACGCGUUUCUCUCCUAAGGAGAAGAGUGCGGGUUCGAGUCCCGUACGGAACG [C27U C30U C46G], 0.558.
The result for GUUCCGUUGGCGUAAUGGUAACGCGUUUCCCUCCUAAGGAGAAGAAUGCAGGUUCGAGUCCCGUACGGAACG [C27U C46A G50A] reads 0.73; that for GUUCCGUUGGCGUAAUGGUAACGCGUUUCCCUCCUAAGGAGAAGACUGCGGGUUCGAGUCCCGUUCGGACCG [C27U A65U A70C], 0.607.
The result for GUUCCGUUGGCGUAAUGGUAACGCGUUUCCCUGGUAAGGAGAAAACUGCAGAUUCGAGUCCCGUUCGGAACG [C27U C33G C34G G44A G50A G52A A65U] reads at most 0.5.
Consider GUUCCGUUGGCGUAAUGGUAACGCGUUUCCCUGCUAAGGAGAGGCCUGCGGGUUCGAGUCCCGUACGGAACG [C27U C33G A43G A45C], for which the yeast fitness was 0.634.
The result for GUUCCGUUGGCGUAAUGGUAACGCGUUUCCCUUCUAAGGAGAAGACUGCGAGUUCGAGUCCCGUACGGAGCG [C27U C33U G51A A70G] reads 0.555; that for GUUCCGUUGGCGUAAUGGUAACGCGUUUCCCUCCUAAGGAGAAGACUGUGGGUACGGGUCCCGUAAGGAACG [C27U C49U U54A A57G C66A], 0.629; that for GUUCCGUUGGCGUAAUGGUAACGCGUUUCCCUCUUAAGGACAAGACGGCGGGUUCGAGUCCCGUACGGAACG [C27U C34U G41C U47G], at most 0.5.
The result for GUUCCGUUGGCGUAAUGGUAACGCGUUUCCCUCCUAAGGAGAAGACUGAGGGUUCGAGUCCCGUACGGAACG [C27U C49A] reads 0.785.
The result for GUUCCGUUGGCGUAAUGGUAACGCGUUUCCCUCCUAAGGAGAAGACUGCGGGUUCGAGUCCUGUACAGAACG [C27U C62U G67A] reads 0.573.
Consider GUUCCGUUGGCGUAAUGGUAACGCGUUUCGCUCCUAAGGAGAAGCCUGCGGGUUCGAGUUCGGUACGGAACG [C27U C30G A45C C60U C62G], for which the yeast fitness was found to be 0.818.
The result for GUUCCGUUGGCGUAAUGGUAACGCGUUUCCUUCCUAAGGAGAAGACUACGGGUUCGAGUCCCGUACGGAACG [C27U C31U G48A] reads 1; that for GUUCCGUUGGCGUAAUGGUAACGCGUUUCUCUCGUACGGAGAAGACUGCGGGUUCGAGUCACGUACGGAACG [C27U C30U C34G A37C C61A], at most 0.5; that for GUUCCGUUGGCGUAAUGGUAACGCGUUUCCCUCCUAAGGAGAAGCCUACGGGUUCGUGUCCCGUACGCAACG [C27U A45C G48A A57U G68C], 0.562.
With GUUCCGUUGGCGUAAUGGUAACGCGUUUCCAUCCUAAGGAGAAGUCUGCGGGUUCGAGUCCCGUACGGAACG [C27U C31A A45U] the figure was 0.747; with GUUCCGUUGGCGUAAUGGUAACGCGUUUCUCUCCUAAGGAGAAGAUUGCGGGUGCGAGUCCCGUACGGAACG [C27U C30U C46U U54G], at most 0.5.
With GUUCCGUUGGCGUAAUGGUAACGCGUUUCCCUUCUAACGAGAAGACUGCGGGUUCGAGUCCUGUACGGAACG [C27U C33U G38C C62U] the figure was at most 0.5.
Regarding GUUCCGUUGGCGUAAUGGUAACGCGUUUCCCUCUUAAGGAGAAGACUGGGGGUUCCAGUCCCGUACGGAACG [C27U C34U C49G G56C], the yeast fitness was at most 0.5.
